{"data": "Measured values collected from several papers", "target": "Dual specificity mitogen-activated protein kinase kinase 7 (MAP2K7, Homo sapiens, UniProt O14733)", "One construct used (O14733 1-419)": "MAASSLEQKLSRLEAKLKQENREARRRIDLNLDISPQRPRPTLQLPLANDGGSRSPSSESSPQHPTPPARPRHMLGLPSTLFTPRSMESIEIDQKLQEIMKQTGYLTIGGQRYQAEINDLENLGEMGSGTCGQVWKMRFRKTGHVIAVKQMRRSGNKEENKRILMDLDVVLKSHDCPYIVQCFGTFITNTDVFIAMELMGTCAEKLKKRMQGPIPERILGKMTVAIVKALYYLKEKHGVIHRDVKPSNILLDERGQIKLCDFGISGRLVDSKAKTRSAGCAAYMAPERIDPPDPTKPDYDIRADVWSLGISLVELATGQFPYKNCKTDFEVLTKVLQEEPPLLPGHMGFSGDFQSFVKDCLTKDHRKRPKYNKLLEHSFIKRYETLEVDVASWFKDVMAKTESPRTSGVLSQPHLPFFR"}
{"SMILES": "CN(C)c1nccc(-c2cnc3ncccn23)n1", "assay": "binding", "conditions": "1 µM", "remaining binding [%]": 88}
{"SMILES": "FC(F)(F)Oc1cccc(-c2cnc3ccc(-c4ccncc4)nn23)c1", "assay": "cell-free assay, competition with immobilised ligand", "conditions": "5 µM", "remaining binding [%]": 96}
{"SMILES": "C[C@@H](c1cccc(C#N)c1)n1cc(Cl)cc(C(N)=O)c1=N", "assay": "cell-free assay, competition with immobilised ligand", "conditions": "1 µM", "remaining binding [%]": 99}
{"SMILES": "CN(C)c1ncc(F)c(-c2cnn3ncccc23)n1", "assay": "binding", "conditions": "1 µM", "remaining binding [%]": 88}
{"SMILES": "CCN1CCN(Cc2ccc(C(=O)Nc3ccc(C)c(Oc4ccc5c(c4)CC(=O)N5)c3)cc2C(F)(F)F)CC1", "assay": "binding, competition with immobilised ligand", "conditions": "1 µM", "remaining binding [%]": 97}
{"SMILES": "COc1cnc(Nc2cccc(S(N)(=O)=O)c2)nc1N1CCN(c2ccccc2)CC1", "assay": "binding, competition with immobilised ligand", "conditions": "1 µM", "remaining binding [%]": 97}
{"SMILES": "CC1CCCN1c1nccc(-c2cnn3ncccc23)n1 (centres unmarked)", "assay": "binding", "conditions": "1 µM", "remaining binding [%]": 100}
{"SMILES": "O=C(Nc1c[nH]nc1C(=O)NC1CCNCC1)c1cc(F)cc(F)c1", "assay": "binding, competition with immobilised ligand", "conditions": "1 µM", "remaining binding [%]": 86}
{"SMILES": "N[C@H]1CCN(c2nccc(-c3cnn4ncccc34)n2)C1", "assay": "binding", "conditions": "1 µM", "remaining binding [%]": 93}
{"SMILES": "Cc1nc(N2CC[C@@H](O)C2)ncc1-c1cc(C(F)(F)F)cc2[nH]ncc12", "assay": "binding, competition with immobilised ligand", "conditions": "1 µM", "remaining binding [%]": 64}
{"SMILES": "CN(C)c1nccc(-c2cnn3ncccc23)n1", "assay": "binding", "conditions": "1 µM", "remaining binding [%]": 100}
{"SMILES": "O=C(NCCCN1CCOCC1)c1ccc(Nc2nccc(-c3cc4ccccc4s3)n2)cc1", "assay": "binding, competition with immobilised ligand", "conditions": "1 µM", "remaining binding [%]": 76}
{"SMILES": "COc1cccc(CNC(=O)c2nc3scc(COCc4ccc(C(=O)O)cc4)c3c(=O)[nH]2)c1", "assay": "cell-free assay, competition with immobilised ligand", "conditions": "1 µM", "remaining binding [%]": 81.2}
{"SMILES": "C[C@H]1CCN(c2nccc(-c3cnn4ncccc34)n2)C1", "assay": "binding", "conditions": "1 µM", "remaining binding [%]": 83}
{"SMILES": "CN(C)C(=O)Cn1cc(-c2nc([C@@](C)(c3ccc(-c4cnc(N)nc4)cc3)C3CC3)no2)cn1", "assay": "cell-free assay, competition with immobilised ligand", "conditions": "1 µM", "remaining binding [%]": 94}
{"SMILES": "O=C(c1ccc(Nc2ncc(Cl)c(-c3cc4ccccc4s3)n2)cc1)N1CCC(N2CCCC2)CC1", "assay": "binding, competition with immobilised ligand", "conditions": "1 µM", "remaining binding [%]": 96}
{"SMILES": "CN(C)CC#Cc1ccc(OCCCc2sc(N3CCc4cccc(C(=O)Nc5nc6ccccc6s5)c4C3)nc2C(=O)O)c(F)c1", "assay": "cell-free assay, competition with immobilised ligand", "conditions": "1 µM", "remaining binding [%]": 69}
{"SMILES": "Cc1cnc(Nc2ccc(C(=O)N3CCC(N4CCCC4)CC3)cc2)nc1-c1cc2ccccc2s1", "assay": "binding, competition with immobilised ligand", "conditions": "1 µM", "remaining binding [%]": 81}
{"SMILES": "O=S(=O)(NC1CCC(c2cc(F)ccc2F)(S(=O)(=O)c2ccc(Cl)cc2)CC1)C(F)(F)F (centres unmarked)", "assay": "cell-free assay, competition with immobilised ligand", "conditions": "1 µM", "remaining binding [%]": 100}
{"SMILES": "CNC(=O)[C@@H]1CC[C@@H](n2c(-c3ccc4cnccc4c3)nc3ccc(C(=O)NCc4cccc(C(N)=O)c4)cc32)C1", "assay": "binding, competition with immobilised ligand", "conditions": "1 µM", "remaining binding [%]": 100}
